Assay results from ChEMBL document CHEMBL1123371, “5-HT1 and 5-HT2 binding characteristics of some quipazine analogues” (J Med Chem, 1986).
Calls of active or inactive are those of the source. The calls are words filed in the database; no cut-off is given here.

Assays:
[1] = Displacement of [3H]5-HT from 5-hydroxytryptamine 1 receptor of rat cortical membrane homogenates
[2] = target: Serotonin 2 (5-HT2) receptor (Rattus norvegicus, UniProt P30994+P08909+P14842); experiment: Displacement of [3H]ketanserin from 5-hydroxytryptamine 2 receptor of rat cortical membrane homogenates
Rattus norvegicus [3] = experiment: Compound was evaluated in stimulus generalization test using animals trained to discriminate TFMPP from saline, and the mean responses per min at dose of 3.0 mg/kg; type: functional
Procedure, shortened: (§1)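 Male Sprague-Dawley rats (n = 6) trained to discriminate 0.5 mg/kg TFMPP HCl from saline on a two-lever operant task, VI 15-s food reward. Challenge doses were given ip in random order 15 min before a 2.5-min extinction test, with at least three training sessions between tests. Fewer than five total responses was scored as disruption.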

Rattus norvegicus [4] = experiment: Compound was evaluated in tests of stimulus generalization using animals trained to discriminate DOM from saline, and the mean responses per min at dose of 5.0 mg/kg; type: functional
Procedure, shortened: (§2)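 Male Sprague-Dawley rats (n = 10) trained to discriminate 1.0 mg/kg DOM HCl from saline on a two-lever operant task, VI 15-s food reinforcement. Test doses were given ip in random order, 15 min pre-session, with at least three training sessions between tests. Responding was scored in a 2.5-min extinction session. Rats with fewer than five total responses were counted as disrupted.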

Rattus norvegicus [5] = experiment: Compound was evaluated in stimulus generalization studies in DOM trained animals and the number of animals responding /number ot receive dose of drug at dose of 3.5 mg/kg; 4/4; type: functional; procedure, shortened: as §2
Rattus norvegicus [6] = experiment: Compound was evaluated in stimulus generalization studies in DOM trained animals and the number of animals responding /number ot receive dose of drug at dose of 0.6 mg/kg; 3/3; type: functional; procedure, shortened: as §2
Rattus norvegicus [7] = experiment: Compound was evaluated in stimulus generalization test using animals trained to discriminate TFMPP from saline, and the mean responses per min at dose of 1.0 mg/kg; type: functional; procedure, shortened: as §1
Rattus norvegicus [8] = experiment: Compound was evaluated in stimulus generalization test using animals trained to discriminate TFMPP from saline, and the drug appropriate responding at dose of 4.0 mg/kg; Not responding; type: functional, organism-based; parameters: dose 4 mg/kg; procedure, shortened: as §1
Rattus norvegicus [9] = experiment: Compound was evaluated in tests of stimulus generalization using animals trained to discriminate DOM from saline, and the mean responses per min at dose of 0.6 mg/kg; type: functional; procedure, shortened: as §2
Rattus norvegicus [10] = experiment: Compound was evaluated in stimulus generalization studies in DOM trained animals and the number of animals responding /number ot receive dose of drug at dose of 5.0 mg/kg; 3/4; type: functional; procedure, shortened: as §2
Rattus norvegicus [11] = experiment: Compound was evaluated in tests of stimulus generalization using animals trained to discriminate DOM from saline, and the mean responses per min at dose of 3.5 mg/kg; type: functional; procedure, shortened: as §2
Rattus norvegicus [12] = experiment: Compound was evaluated in stimulus generalization test using animals trained to discriminate TFMPP from saline, and the drug appropriate responding at dose of 3.5 mg/kg; type: functional; procedure, shortened: as §1
Rattus norvegicus [13] = experiment: Compound was evaluated in tests of stimulus generalization using animals trained to discriminate DOM from saline, and the drug appropriate responding at dose of 3.5 mg/kg; type: functional; procedure, shortened: as §2
Rattus norvegicus [14] = experiment: Stimulus generalization studies in TFMPP trained animals and the number of animals responding /number to receive dose of drug was determined at dose of 4.0 mg/kg; 0/3; type: functional
Rattus norvegicus [15] = experiment: Stimulus generalization studies in TFMPP trained animals and the number of animals responding /number to receive dose of drug was determined at dose of 3.5 mg/kg; 2/3; type: functional
Rattus norvegicus [16] = experiment: Compound was evaluated in stimulus generalization test using animals trained to discriminate TFMPP from saline, and the mean responses per min at dose of 3.5 mg/kg; type: functional; procedure, shortened: as §1
Rattus norvegicus [17] = species on record: Rattus norvegicus; experiment: Compound was tested for the doses at which the animals would be expected to make approximately 50% of their responses on the DOM-appropriate lever; type: functional
Procedure, shortened: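 DOM-trained rats (1.0 mg/kg DOM HCl vs saline, two-lever, VI 15 s, food) were given ip doses 15 min before a 2.5-min extinction session. Where >80% of responses fell on the DOM lever (generalization), the dose expected to give about 50% DOM-lever responding was calculated from dose–response data and reported with 95% confidence limits.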

Rattus norvegicus [18] = experiment: Compound was evaluated in stimulus generalization test using animals trained to discriminate TFMPP from saline, and the drug appropriate responding at dose of 3.0 mg/kg; type: functional; procedure, shortened: as §1
Rattus norvegicus [19] = experiment: Compound was evaluated in tests of stimulus generalization using animals trained to discriminate DOM from saline, and the drug appropriate responding at dose of 5.0 mg/kg; type: functional; procedure, shortened: as §2
Rattus norvegicus [20] = experiment: Stimulus generalization studies in TFMPP trained animals and the number of animals responding /number to receive dose of drug was determined at dose of 3 mg/kg; 2/3; type: functional
Rattus norvegicus [21] = experiment: Stimulus generalization studies in TFMPP trained animals and the number of animals responding /number to receive dose of drug was determined at dose of 1 mg/kg; 3/3; type: functional; procedure, shortened: as §1
Rattus norvegicus [22] = experiment: Compound was evaluated in stimulus generalization test using animals trained to discriminate TFMPP from saline, and the drug appropriate responding at dose of 1.0 mg/kg; type: functional; procedure, shortened: as §1
Rattus norvegicus [23] = experiment: Compound was evaluated in tests of stimulus generalization using animals trained to discriminate DOM from saline, and the drug appropriate responding at dose of 0.6 mg/kg; type: functional; procedure, shortened: as §2
Rattus norvegicus [24] = experiment: Compound was evaluated in tests of stimulus generalization using animals trained to discriminate DOM from saline, and the drug appropriate responding at dose of 2.5 mg/kg; type: functional; procedure, shortened: as §2
Rattus norvegicus [25] = experiment: Compound was evaluated in tests of stimulus generalization using animals trained to discriminate DOM from saline, and the mean responses per min at dose of 2.5 mg/kg; type: functional; procedure, shortened: as §2
Rattus norvegicus [26] = experiment: Compound was evaluated in stimulus generalization studies in DOM trained animals and the number of animals responding /number ot receive dose of drug at dose of 2.5 mg/kg; 4/4; type: functional; procedure, shortened: as §2
Rattus norvegicus [27] = experiment: Compound was evaluated in stimulus generalization test using animals trained to discriminate DOM from saline, and the drug appropriate responding at dose of 0.5 mg/kg; Not responding; type: functional, organism-based; parameters: dose 0.5 mg/kg; procedure, shortened: as §2
Rattus norvegicus [28] = experiment: Compound was evaluated in stimulus generalization test using animals trained to discriminate DOM from saline, and the drug appropriate responding at dose of 0.05 mg/kg; type: functional; procedure, shortened: as §2
Rattus norvegicus [29] = experiment: Compound was evaluated in stimulus generalization test using animals trained to discriminate DOM from saline, and the drug appropriate responding at dose of 0.1 mg/kg; type: functional; procedure, shortened: as §2
Rattus norvegicus [30] = experiment: Compound was evaluated in stimulus generalization test using animals trained to discriminate DOM from saline, and the mean responses per min at dose of 0.05 mg/kg; type: functional; procedure, shortened: as §2
Rattus norvegicus [31] = experiment: Compound was evaluated in stimulus generalization test using animals trained to discriminate DOM from saline, and the drug appropriate responding at dose of 0.3 mg/kg; Not responding; type: functional, organism-based; parameters: dose 0.3 mg/kg; procedure, shortened: as §2
Rattus norvegicus [32] = experiment: Compound was evaluated in stimulus generalization test using animals trained to discriminate DOM from saline, and the mean responses per min at dose of 0.1 mg/kg; type: functional; procedure, shortened: as §2
Rattus norvegicus [33] = experiment: Compound was evaluated in stimulus generalization test using animals trained to discriminate DOM from saline, and the drug appropriate responding at dose of 2.0 mg/kg; Not responding; type: functional, organism-based; parameters: dose 2 mg/kg; procedure, shortened: as §2
Rattus norvegicus [34] = experiment: Compound was evaluated in stimulus generalization test using animals trained to discriminate TFMPP from saline, and the mean responses per min at dose of 0.5 mg/kg; type: functional; procedure, shortened: as §1
Rattus norvegicus [35] = experiment: Stimulus generalization studies in TFMPP trained animals and the number of animals responding /number to receive dose of drug was determined at dose of 0.5 mg/kg; 6/6; type: functional; procedure, shortened: as §1
Rattus norvegicus [36] = experiment: Compound was evaluated in stimulus generalization test using animals trained to discriminate TFMPP from saline, and the drug appropriate responding at dose of 0.5 mg/kg; type: functional; procedure, shortened: as §1

COc1cccc2ccc(N3CCN(C)CC3)nc12
Ki [1]: 1.9 µM | Ki [2]: 1.2 µM

c1ccc2cc(N3CCNCC3)ccc2c1
Mean response/min (Rattus norvegicus [3]): 7 | Mean response/min (Rattus norvegicus [4]): 8.7 | Activity (Rattus norvegicus [5]): 4 | Activity (Rattus norvegicus [6]): 3 | Mean response/min (Rattus norvegicus [7]): 20.6 | Drug responding (Rattus norvegicus [8]): inactive | Ki [1]: 0.265 µM | Ki [2]: 0.07 µM | Mean response/min (Rattus norvegicus [9]): 16.1 | Activity (Rattus norvegicus [10]): 3 | Mean response/min (Rattus norvegicus [11]): 8 | Drug responding (Rattus norvegicus [12]): 25% | Drug responding (Rattus norvegicus [13]): 71% | Activity (Rattus norvegicus [14]): 0 | Activity (Rattus norvegicus [15]): 2 | Mean response/min (Rattus norvegicus [16]): 7 | ED50 (Rattus norvegicus [17]): 2.9 mg/kg | Drug responding (Rattus norvegicus [18]): 12% | Drug responding (Rattus norvegicus [19]): 88% | Activity (Rattus norvegicus [20]): 2 | Activity (Rattus norvegicus [21]): 3 | Drug responding (Rattus norvegicus [22]): 6% | Drug responding (Rattus norvegicus [23]): 3% | Drug responding (Rattus norvegicus [24]): 33% | Mean response/min (Rattus norvegicus [25]): 16.8 | Activity (Rattus norvegicus [26]): 4

CCCN(CCC)c1ccc2cccc(OC)c2n1
Ki [1]: 45 µM | Ki [2]: 50 µM

CCCN(CCC)c1ccc2ccccc2n1
Ki [1]: 25 µM | Ki [2]: 50 µM

Nc1cnc2ccccc2c1
Ki [1]: 56 µM | Ki [2]: > 300 µM

COc1cccc2ccc(N)nc12
Ki [1]: 10.4 µM | Ki [2]: 35 µM

c1ccc(N2CCNCC2)cc1 [PHENYLPIPERAZINE]
Drug responding (Rattus norvegicus [27]): inactive | Drug responding (Rattus norvegicus [28]): 7% | Ki [1]: 0.135 µM | Ki [2]: 2.1 µM | Drug responding (Rattus norvegicus [29]): 8% | Mean response/min (Rattus norvegicus [30]): 13.1 | Drug responding (Rattus norvegicus [31]): inactive | Mean response/min (Rattus norvegicus [32]): 11.9 | Drug responding (Rattus norvegicus [33]): inactive

FC(F)(F)c1cccc(N2CCNCC2)c1
Mean response/min (Rattus norvegicus [34]): 18.2 | Activity (Rattus norvegicus [35]): 6 | Drug responding (Rattus norvegicus [36]): 92%
